Bioassay records as filed in PubChem BioAssay.
Autophagy mod = modulators of autophagy | MEF GFP-LC3 puncta imaging; test concentration mostly 10 µM | calls only at 10 µM (by protocol) | 0.98% of 190,000 active | AID 463193;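 active = percentage of spot-positive cells more than 3 SD above its plate mean, without a fluorescence outlier flag or 80% toxicity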;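 note: spot-positive cell cutoff set from DMSO-treated cells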
ABCB1 block = blocks JC-1 efflux by human ABCB1 transporter; P08183; CCRF-Adr cells, flow cytometry; inhibition, % at 6.6 µM; 0.067% of 190,000 active; AID 1326; in the data active = inhibition above about 40%;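 note: 0% = vehicle and 100% = reference inhibitor; higher value means more JC-1 retained so stronger ABCB1 efflux block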
bCat nuc transl = beta-catenin nuclear translocation modulation. HeLa beta-catenin nuclear translocation, immunofluorescence imaging. nuclear translocation activity, % at 5 µM. 0.3% of 190,000 active. AID 1665;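 active = nuclear translocation activity above 50% at 5 µM, with a well cell count of 50 or more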;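 note: per-cell ratio of nuclear to cytoplasmic median beta-catenin stain intensity; plate controls were DMSO negative control for no effect and GSK-3 inhibitor IX positive control for full effect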
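Test system: HeLa cells, endogenous beta-catenin; Compound: single 5 µM dose plus 0.02–20 µM confirmation series; Times: compound exposure 24 h at 37°C; Signal: fluorescence imaging of beta-catenin antibody stain plus DAPI; Read-out: % activation, nuclear-to-cytoplasmic median beta-catenin signal ratio per cell.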
ABCG2 block = inhibitors of human ABCG2 transporter, ABCB1 counter-screen. 0.1% of 190,000 active. inhibition, % at 6.6 µM. IgMXP3 cells, JC-1 efflux, flow cytometry;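 active = inhibition above 80%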;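 note: 0% = DMSO and 100% = nicardipine control wells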
Target sequence (Q9UNQ0 whole entry, looked up): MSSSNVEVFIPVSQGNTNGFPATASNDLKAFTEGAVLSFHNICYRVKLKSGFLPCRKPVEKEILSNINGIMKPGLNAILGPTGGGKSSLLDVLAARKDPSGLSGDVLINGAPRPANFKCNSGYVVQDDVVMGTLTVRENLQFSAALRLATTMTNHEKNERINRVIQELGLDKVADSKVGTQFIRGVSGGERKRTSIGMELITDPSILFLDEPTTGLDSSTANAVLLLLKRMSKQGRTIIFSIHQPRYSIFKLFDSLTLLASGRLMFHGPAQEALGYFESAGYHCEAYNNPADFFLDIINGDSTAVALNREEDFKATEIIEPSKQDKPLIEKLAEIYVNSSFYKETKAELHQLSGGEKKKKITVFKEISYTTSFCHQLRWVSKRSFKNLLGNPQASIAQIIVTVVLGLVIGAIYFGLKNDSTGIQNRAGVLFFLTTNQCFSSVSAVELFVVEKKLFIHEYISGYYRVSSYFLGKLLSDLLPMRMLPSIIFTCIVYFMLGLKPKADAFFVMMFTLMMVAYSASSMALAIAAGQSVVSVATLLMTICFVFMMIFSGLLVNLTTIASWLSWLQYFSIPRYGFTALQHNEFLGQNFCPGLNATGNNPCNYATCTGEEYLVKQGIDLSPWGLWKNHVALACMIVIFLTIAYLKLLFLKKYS
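Test system: IgMXP3 (ABCG2) plus far-red-tagged CCRF-Adr (ABCB1) cells / Amount: 3 million cells/mL in well / Reagent: JC-1 transporter substrate / Timing: 10 min compound exposure, 25 °C / Signal: flow cytometry, 530 nm JC-1 signal / Read-out: percent efflux inhibition, scaled nicardipine 100% to DMSO 0% / Benchmarks: nicardipine as high control, DMSO as low control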
Arbovirus inh = blocks arbovirus infection. inhibition, % at 10 µM. arbovirus infection cell-based antiviral screen. 0.37% of 200,000 active. AID 1251; in the data active = inhibition above about 30%
MT stabilize HCS = microtubule stabilization, imaging screen; HeLa tubulin immunostaining HCS, 24 h; share of cells brighter than vehicle mean+2SD; % tubulin-high responders, % at 10 µM; 0.83% of 200,000 active; AID 2205;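 active = plate Z-score above 3 for both tubulin-high and condensed-nucleus cell shares, with cell loss under 80%, at 10 µM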;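 note: anti alpha tubulin signal scored within the nucleus-defined area of each cell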
The depositor's hits bear a star. The list is not random: actives were taken first. Their share in the collection is about 2.1%.

For O=C(O)CSc1nc2c(cnn2-c2ccccc2)c(=O)n1-c1ccc(Br)cc1 the results were Autophagy mod inactive, ABCB1 block 0, ABCG2 block 3, Arbovirus inh 11 and MT stabilize HCS 4.
For COc1ccc2c(C)cc(Sc3nnnn3-c3ccccc3)nc2c1 the results were Autophagy mod inactive, ABCB1 block 1, bCat nuc transl -1, ABCG2 block 3, Arbovirus inh 31* and MT stabilize HCS 3.
For CC1CCCCN1S(=O)(=O)c1ccc(C(=O)Nc2sccc2C(N)=O)cc1 (stereo not given) the results were Autophagy mod active, ABCB1 block 1, bCat nuc transl -3, ABCG2 block 3, Arbovirus inh -35 and MT stabilize HCS 3.
CCOc1cc(NC(=O)c2ccco2)c(OCC)cc1NC(=O)Cc1cccc(OC)c1 was read as Autophagy mod inactive, ABCB1 block 3, ABCG2 block 10, Arbovirus inh 7 and MT stabilize HCS 4.
`O=C(Nc1ccccc1-c1nc2ccccc2o1)c1ccc2c(c1)OCCO2` gave Autophagy mod inactive and MT stabilize HCS 15*.
O=C(Nc1ncc([N+](=O)[O-])s1)c1cccc([N+](=O)[O-])c1 was read as bCat nuc transl -1.
O=C(Oc1cccc(NC(=O)c2cccs2)c1)c1cccc(S(=O)(=O)N2CCCC2)c1 was read as Autophagy mod inactive, ABCB1 block 0, bCat nuc transl 0, ABCG2 block -5, Arbovirus inh 0 and MT stabilize HCS 1.
`CN(CC(=O)Nc1ccc(Cl)c(Cl)c1)C(=O)/C=C/c1ccc(F)cc1` gave Autophagy mod inactive, ABCB1 block 0, bCat nuc transl -1, ABCG2 block 14, Arbovirus inh -3 and MT stabilize HCS 4.
For CC(NC(=O)CCc1nnc(C2CCCCC2)o1)c1ccc(F)cc1 (stereo not given) the results were Autophagy mod inactive, ABCB1 block 2, bCat nuc transl -1, ABCG2 block 6, Arbovirus inh 1 and MT stabilize HCS 3.
`O=C(N/N=C/C=C/c1ccccc1)C1CC1c1ccccc1` (stereo not given) gave Autophagy mod inactive, ABCB1 block 1, ABCG2 block 20, Arbovirus inh 2 and MT stabilize HCS 2.
CN1CCN(NC(=O)c2cn(-c3ccccc3)nc2-c2ccc(OC(F)F)cc2)CC1 was read as Autophagy mod inactive, ABCB1 block 0, bCat nuc transl 0, ABCG2 block 2, Arbovirus inh -25 and MT stabilize HCS 1.
`C/C(=N\NC(=O)CC1N=C(Cc2ccccc2)NNC1=O)c1ccc(Cl)cc1Cl` (stereo not given) gave Autophagy mod inactive, ABCB1 block 0, bCat nuc transl 1, ABCG2 block 0, Arbovirus inh -17 and MT stabilize HCS 22*.
Screening Cc1cccc(N2CCN(C(=O)c3ccc4c(c3)OCCO4)CC2C)c1 (stereo not given) returned Autophagy mod inactive, ABCB1 block 0, bCat nuc transl 10, ABCG2 block 1, Arbovirus inh -1 and MT stabilize HCS 13*.
For O=c1c2ccccc2ncn1Cc1ccccc1 the results were bCat nuc transl 0.
For CCn1c2ccccc2c2cc(/C=N/NC(=O)c3ccncc3)ccc21 the results were Autophagy mod inactive, ABCB1 block 0, bCat nuc transl 20, ABCG2 block 0, Arbovirus inh -16 and MT stabilize HCS 13*.
Screening O=C(N/N=C/c1ccc2c(c1)OCCO2)c1ccncc1 returned bCat nuc transl 0.
CN(C)c1ccc(/C=C2\CCC/C(=C\c3ccccc3)C2=O)cc1 was read as Autophagy mod inactive, ABCB1 block 1, bCat nuc transl 4, ABCG2 block 0, Arbovirus inh -6 and MT stabilize HCS 9.3*.
